Reference: ChEMBL document CHEMBL1144702, “Synthesis and structure-activity relationship studies on tryprostatin A, an inhibitor of breast cancer resistance protein” (Bioorg Med Chem, 2008)
Activity calls are given as the source filed them. The calls are words filed in the database; no cut-off is given here.

How the values were obtained:
[1] = Inhibition of tubulin polymerization in presence of microtubule-associated proteins at 60 uM
Outline: (§1)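 Tubulin containing MAPs in PME buffer (100 mM PIPES pH 6.9, 2 mM EGTA, 1 mM MgSO4) with GTP and drug in DMSO, tubulin added last; 37 °C, absorbance change at 351 nm over 10 min. Drug concentration varied across runs for delta absorbance versus concentration curves; colchicine standard curves made for each tubulin batch.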

[2] = Cytotoxicity against human H520 cells at 10 uM after 72 hrs by Cell Titer 96 Aqueous Non-Radioactive assay; assay type: functional; settings: NCI-H520, 72 h, read-out: Inhibition
Outline: (§2)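 MCF7, NCI-H520 or PC-3 cells (RPMI-1640, 10% FBS) plated 1 × 10^4/well, 24 h at 37 °C, exposed 72 h to drug at 10 or 100 μM in DMSO or EtOH vehicle (controls usually 0.2%). Survival by MTS/PMS formazan absorbance at 490 nm, plate blank subtracted, as percent of vehicle wells; quadruplicate; etoposide or m-AMSA positive controls.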

[3] = Cytotoxicity against human H520 cells at 100 uM after 72 hrs by Cell Titer 96 Aqueous Non-Radioactive assay; assay type: functional; settings: NCI-H520, 72 h, read-out: Inhibition; outline: as §2
MCF7 [4] = experiment: Cytotoxicity against human MCF7 cells at 10 uM after 72 hrs by Cell Titer 96 Aqueous Non-Radioactive assay; assay type: functional; settings: MCF7, 72 h, read-out: Inhibition; outline: as §2
MCF7 [5] = experiment: Cytotoxicity against human MCF7 cells at 100 uM after 72 hrs by Cell Titer 96 Aqueous Non-Radioactive assay; assay type: functional; settings: MCF7, 72 h, read-out: Inhibition; outline: as §2
PC-3 [6] = experiment: Cytotoxicity against human PC3 cells at 10 uM after 72 hrs by Cell Titer 96 Aqueous Non-Radioactive assay; assay type: functional; settings: PC-3, 72 h, read-out: Inhibition; outline: as §2
PC-3 [7] = experiment: Cytotoxicity against human PC3 cells at 100 uM after 72 hrs by Cell Titer 96 Aqueous Non-Radioactive assay; assay type: functional; settings: PC-3, 72 h, read-out: Inhibition; outline: as §2
[8] = Cytotoxicity against human H520 cells after 72 hrs by Cell Titer 96 Aqueous Non-Radioactive assay; assay type: functional; settings: NCI-H520, 72 h
Outline: (§3)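 MCF7, NCI-H520 and PC-3 cells in RPMI-1640 + 10% FBS, 2 mM L-glutamine, 0.1 mM non-essential amino acids; 1 × 10^4 cells/well, 24 h at 37 °C, then drug in DMSO or EtOH (<1%) for 72 h. Cells under 50% survival at 100 μM retested over further concentrations for GI50. MTS/PMS read at 490 nm, blank subtracted, versus vehicle wells; quadruplicate or more.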

CCRF-CEM = experiment: Cytotoxicity against human CCRF-CEM cells; assay type: functional
[9] = Cytotoxicity against human HL60 (TB) cells; assay type: functional; settings: HL-60
K562 = experiment: Cytotoxicity against human K562 cells; assay type: functional
MOLT-4 = experiment: Cytotoxicity against human MOLT4 cells; assay type: functional
RPMI-8226 = experiment: Cytotoxicity against human RPMI8226 cells; assay type: functional
SR = experiment: Cytotoxicity against human SR cells; assay type: functional
HOP-92 = experiment: Cytotoxicity against human HOP92 cells; assay type: functional
EKVX = experiment: Cytotoxicity against human EKVX cells; assay type: functional
COLO 205 = experiment: Cytotoxicity against human COLO205 cells; assay type: functional
HT-29 = experiment: Cytotoxicity against human HT29 cells; assay type: functional
OVCAR-3 = experiment: Cytotoxicity against human OVCAR-3 cells; assay type: functional
IGROV-1 = experiment: Cytotoxicity against human IGROV1 cells; assay type: functional
DU-145 = experiment: Cytotoxicity against human DU145 cells; assay type: functional
LOX IMVI = experiment: Cytotoxicity against human LOX IMVI cells; assay type: functional
[10] = Cytotoxicity against human […]; assay type: functional
BT-549 = experiment: Cytotoxicity against human BT549 cells; assay type: functional
UO-31 = experiment: Cytotoxicity against human UO31 cells; assay type: functional
MCF7 [11] = experiment: Cytotoxicity against human MCF7 cells after 72 hrs by Cell Titer 96 Aqueous Non-Radioactive assay; assay type: functional; settings: MCF7, 72 h; outline: as §3
PC-3 [12] = experiment: Cytotoxicity against human PC3 cells after 72 hrs by Cell Titer 96 Aqueous Non-Radioactive assay; assay type: functional; settings: PC-3, 72 h; outline: as §3
[13] = Inhibition of tubulin polymerization in presence of microtubule-associated proteins; outline: as §1
[14] = Antiproliferative activity against mouse tsFT210 cells after 48 hrs by WST-8 assay; assay type: functional, cell-based; settings: tsFT210, 48 h
Outline: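 tsFT210 cells (temperature-sensitive cdc2 mutant from mouse mammary carcinoma FM3A), kept in RPMI 1640 with 10% fetal calf serum at 32 °C; exponentially growing cells exposed to compound at 32 °C for 48 h, then WST-8 added for 4 h at 37 °C; absorbance at 450 nm read to estimate cell number; IC50 reported.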

[15] = Cell cycle arrest in mouse tsFT210 cells assessed as accumulation at M phase at 30 uM after 18 hrs by flow cytometry; assay type: functional, cell-based
Outline: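 Murine temperature-sensitive cdc2 mutant tsFT210 cells (from FM3A), kept in RPMI 1640 + 10% FCS at permissive 32 °C; seeded 1x10^5 cells/mL, preincubated 1 h at 32 °C, compound added, 18 h at 32 °C. Microscopy, then propidium iodide (50 μg/mL, 0.1% sodium citrate, 0.2% NP-40) flow cytometry for DNA content; Carnoy-fixed nuclei stained with Hoechst 33258.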

[16] = Cell cycle arrest in mouse tsFT210 cells assessed as accumulation at M phase at 100 uM after 18 hrs by flow cytometry; assay type: functional, cell-based
Outline: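 Synchronous-culture assay: tsFT210 cells seeded at 1x10^5 cells/mL, preincubated 1 h at 32 °C, then incubated with compound 18 h at 32 °C; morphology checked by microscopy; DNA content by flow cytometry after staining with 50 μg/mL propidium iodide, 0.1% sodium citrate, 0.2% NP-40; nuclei/chromosomes stained with Hoechst 33258 after KCl swelling and Carnoy fixation.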

[17] = target: DNA topoisomerase 2-alpha (Homo sapiens) (UniProt P11388); experiment: Inhibition of topoisomerase 2 assessed as relaxation of supercoiled DNA at 100 uM
Chain of DNA topoisomerase 2-alpha (Homo sapiens) (P11388 whole entry): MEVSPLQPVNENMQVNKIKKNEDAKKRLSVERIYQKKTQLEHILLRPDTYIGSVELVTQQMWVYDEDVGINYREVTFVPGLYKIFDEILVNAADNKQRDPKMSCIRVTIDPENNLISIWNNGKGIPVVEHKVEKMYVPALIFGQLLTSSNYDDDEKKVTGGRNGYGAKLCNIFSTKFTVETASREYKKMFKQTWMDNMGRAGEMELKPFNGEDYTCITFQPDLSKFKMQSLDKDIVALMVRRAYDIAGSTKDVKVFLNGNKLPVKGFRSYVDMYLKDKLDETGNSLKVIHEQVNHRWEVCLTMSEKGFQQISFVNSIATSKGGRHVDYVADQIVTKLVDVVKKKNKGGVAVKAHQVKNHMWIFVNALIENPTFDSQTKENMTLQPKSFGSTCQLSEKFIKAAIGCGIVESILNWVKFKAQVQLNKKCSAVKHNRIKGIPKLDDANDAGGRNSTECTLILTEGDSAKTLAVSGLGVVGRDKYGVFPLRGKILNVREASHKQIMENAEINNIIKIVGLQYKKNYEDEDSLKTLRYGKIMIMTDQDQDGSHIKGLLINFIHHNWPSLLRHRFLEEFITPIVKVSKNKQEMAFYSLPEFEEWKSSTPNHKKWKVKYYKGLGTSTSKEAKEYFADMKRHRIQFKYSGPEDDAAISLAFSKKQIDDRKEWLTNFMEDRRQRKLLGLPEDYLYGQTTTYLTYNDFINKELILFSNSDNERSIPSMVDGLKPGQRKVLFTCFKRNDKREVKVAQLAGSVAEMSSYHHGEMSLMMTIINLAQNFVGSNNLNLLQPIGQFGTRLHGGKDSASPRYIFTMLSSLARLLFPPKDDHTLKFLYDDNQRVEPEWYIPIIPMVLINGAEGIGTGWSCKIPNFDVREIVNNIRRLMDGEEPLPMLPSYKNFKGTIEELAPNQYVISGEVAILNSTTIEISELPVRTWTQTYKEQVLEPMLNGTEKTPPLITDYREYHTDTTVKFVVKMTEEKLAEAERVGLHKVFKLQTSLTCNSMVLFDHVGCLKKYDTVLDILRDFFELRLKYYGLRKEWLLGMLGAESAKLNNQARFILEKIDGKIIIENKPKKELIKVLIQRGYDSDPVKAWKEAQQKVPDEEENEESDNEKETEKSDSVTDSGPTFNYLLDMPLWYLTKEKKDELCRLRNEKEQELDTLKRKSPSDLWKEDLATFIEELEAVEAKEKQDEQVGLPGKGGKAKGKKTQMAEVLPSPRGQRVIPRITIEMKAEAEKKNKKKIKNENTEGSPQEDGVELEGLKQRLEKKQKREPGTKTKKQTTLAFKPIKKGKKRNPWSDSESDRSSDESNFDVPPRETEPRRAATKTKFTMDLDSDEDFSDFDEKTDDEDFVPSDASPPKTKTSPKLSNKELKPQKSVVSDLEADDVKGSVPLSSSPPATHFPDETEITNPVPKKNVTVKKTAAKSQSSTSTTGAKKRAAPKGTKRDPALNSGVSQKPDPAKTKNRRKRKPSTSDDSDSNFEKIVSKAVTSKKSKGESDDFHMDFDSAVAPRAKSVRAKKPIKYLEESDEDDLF

With `CC(C)=CCc1[nH]c2ccccc2c1C[C@@H]1NC(=O)[C@H]2CCCN2C1=O` the inhibition [1] was < 2%, the percent cell survival relative to vehicle at 10 µM [2] was 88.3% and the cell survival (% of vehicle control) at 100 µM [3] was 0.1%. For the same compound, the cell survival (% of vehicle control) at 10 µM (MCF7 [4]) was 73.6%, the cell survival (% of vehicle control) at 100 µM (MCF7 [5]) was 0% and the percent cell survival relative to vehicle control at 10 µM (PC-3 [6]) was 59.3%. It also gave a percent cell survival at 100 µM (PC-3 [7]) of 0.2%, a GI50 [8] of 11.9 µM and a GI50 (CCRF-CEM) of 3.22 µM. For the same compound, the GI50 [9] was 22.4 µM, the GI50 (K562) was 20.1 µM and the GI50 (MOLT-4) was 5.96 µM. It also gave a GI50 (RPMI-8226) of 5.54 µM, a GI50 (SR) of 9.46 µM and a GI50 (HOP-92) of 1.7 µM. For the same compound, the GI50 (EKVX) was 6.9 µM, the GI50 (COLO 205) was 17.7 µM and the GI50 (HT-29) was 5.25 µM. It also gave a GI50 (OVCAR-3) of 9.69 µM, a GI50 (IGROV-1) of 11.5 µM and a GI50 (DU-145) of 14 µM. It also gave a GI50 (LOX IMVI) of 9.23 µM, a GI50 [10] of 14.9 µM and a GI50 (BT-549) of 13.2 µM. It also gave a GI50 (UO-31) of 14.7 µM.

`COc1cc([C@@H]2c3cc4c(cc3[C@@H](O[C@@H]3O[C@@H]5CO[C@@H](C)O[C@H]5[C@H](O)[C@H]3O)[C@H]3COC(=O)[C@H]23)OCO4)cc(OC)c1O` [ETOPOSIDE] showed a GI50 [8] of 8.7 µM, a GI50 (MCF7 [11]) of 55.6 µM and a GI50 (PC-3 [12]) of 11.1 µM.

Compound `COc1ccc2c(C[C@@H]3NC(=O)[C@@H]4CCCN4C3=O)c(CC=C(C)C)[nH]c2c1` [TRYPROSTATIN A] has an IC50 [13] of 250 µM, a percent cell survival relative to vehicle at 10 µM [2] of 80.1% and a cell survival (% of vehicle control) at 100 µM [3] of 79.4%. For the same compound, the cell survival (% of vehicle control) at 10 µM (MCF7 [4]) was > 100%, the cell survival (% of vehicle control) at 100 µM (MCF7 [5]) was 95% and the percent cell survival relative to vehicle control at 10 µM (PC-3 [6]) was 99.2%. The percent cell survival at 100 µM (PC-3 [7]) was 95.6%, the GI50 (MCF7 [11]) was > 100 µM and the GI50 (PC-3 [12]) was 94 µM. For the same compound, the GI50 (CCRF-CEM) was > 100 µM, the GI50 [9] was 11.3 µM and the GI50 (K562) was 2.73 µM. The GI50 (RPMI-8226) was 37.1 µM, the GI50 (SR) was 5.68 µM and the GI50 (HOP-92) was 21.2 µM. For the same compound, the GI50 (EKVX) was > 100 µM, the GI50 (COLO 205) was > 100 µM and the GI50 (OVCAR-3) was > 100 µM. For the same compound, the GI50 (IGROV-1) was 90.5 µM, the GI50 (DU-145) was > 100 µM and the GI50 (LOX IMVI) was > 100 µM. The GI50 [10] was > 100 µM, the GI50 (BT-549) was 79.7 µM and the GI50 (UO-31) was > 100 µM. The IC50 [14] was 68 µM and the Activity [15] was “Active”.

For `COc1ccc2c(C[C@@H]3NC(=O)[C@H](Cc4ccccc4)NC3=O)c[nH]c2c1`, the Activity [16] was “Active” and the IC50 [14] was 100 µM.

With `CC(C)=CCc1[nH]c2ccccc2c1C[C@H]1NC(=O)[C@H]2CCCN2C1=O` the Activity [17] was “inactive”, the IC50 [13] was > 700 µM and the percent cell survival relative to vehicle at 10 µM [2] was > 100%. For the same compound, the cell survival (% of vehicle control) at 100 µM [3] was 99.8%, the cell survival (% of vehicle control) at 10 µM (MCF7 [4]) was > 100% and the cell survival (% of vehicle control) at 100 µM (MCF7 [5]) was > 100%. For the same compound, the percent cell survival relative to vehicle control at 10 µM (PC-3 [6]) was 95.8%, the percent cell survival at 100 µM (PC-3 [7]) was 78.9% and the GI50 (MCF7 [11]) was 40 µM. The GI50 (PC-3 [12]) was 21.2 µM, the GI50 (CCRF-CEM) was 25.1 µM and the GI50 [9] was 29 µM. It also gave a GI50 (K562) of 25.8 µM, a GI50 (MOLT-4) of 21 µM and a GI50 (RPMI-8226) of 12.9 µM. The GI50 (SR) was 12.1 µM, the GI50 (EKVX) was 39.4 µM and the GI50 (COLO 205) was 21.2 µM. The GI50 (HT-29) was 37.5 µM, the GI50 (OVCAR-3) was 38.2 µM and the GI50 (IGROV-1) was 16 µM. The GI50 (DU-145) was > 50 µM, the GI50 (LOX IMVI) was > 50 µM and the GI50 [10] was 11.9 µM. It also gave a GI50 (BT-549) of 7.21 µM and a GI50 (UO-31) of 12.6 µM.
